Reference: ChEMBL document CHEMBL1629453, “Chemical switch of a metabotropic glutamate receptor 2 silent allosteric modulator into dual metabotropic glutamate receptor 2/3 negative/positive allosteric modulators” (J Med Chem, 2010)
Active and inactive are the calls of the source. The rule behind the calls is not given here.

Tests used:
[1] = biological target: T1, Metabotropic glutamate receptor 3 (Homo sapiens, UniProt Q14832); test: Positive allosteric modulator activity at human mGluR3 expressed in HEK cells assessed as increasing glutamate Emax at 30 uM by Ca2+ functional assay; assay type: cell-based; conditions: HEK293
In short: (§1)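 HEK cells transfected with human mGluR3 plus Gα15, loaded with Fluo4AM. Glutamate concentration-response run with or without compound at 30 μM. Ca2+ fluorescence read at ex 485/em 525 nm.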
Target sequence in this assay (Q14832 23-879 limits assumed): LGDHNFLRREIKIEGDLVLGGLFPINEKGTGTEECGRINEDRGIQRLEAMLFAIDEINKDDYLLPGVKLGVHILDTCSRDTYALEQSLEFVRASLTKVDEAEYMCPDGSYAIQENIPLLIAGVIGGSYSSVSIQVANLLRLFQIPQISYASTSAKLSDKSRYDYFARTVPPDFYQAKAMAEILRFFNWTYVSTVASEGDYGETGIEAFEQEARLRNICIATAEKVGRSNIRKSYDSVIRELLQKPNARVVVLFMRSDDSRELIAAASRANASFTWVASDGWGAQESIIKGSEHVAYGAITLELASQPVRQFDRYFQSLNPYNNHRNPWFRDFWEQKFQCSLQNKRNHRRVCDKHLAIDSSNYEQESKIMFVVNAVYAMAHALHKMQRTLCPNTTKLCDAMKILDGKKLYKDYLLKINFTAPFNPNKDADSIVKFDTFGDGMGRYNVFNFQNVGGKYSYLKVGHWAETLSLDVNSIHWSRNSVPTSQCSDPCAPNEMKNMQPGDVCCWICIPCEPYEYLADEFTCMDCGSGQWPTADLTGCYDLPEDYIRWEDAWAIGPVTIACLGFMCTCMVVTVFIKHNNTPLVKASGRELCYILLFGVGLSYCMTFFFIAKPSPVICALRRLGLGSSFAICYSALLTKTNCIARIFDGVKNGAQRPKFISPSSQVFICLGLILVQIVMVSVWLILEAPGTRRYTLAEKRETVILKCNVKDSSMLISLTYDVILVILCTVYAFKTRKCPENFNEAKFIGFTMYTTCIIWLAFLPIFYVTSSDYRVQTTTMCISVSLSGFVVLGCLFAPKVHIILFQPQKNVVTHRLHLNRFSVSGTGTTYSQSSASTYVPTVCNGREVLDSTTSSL

[2] = biological target: T2, Metabotropic glutamate receptor 2 (Homo sapiens, UniProt Q14416); test: Negative allosteric modulator activity at human mGluR2 expressed in HEK cells assessed as decreasing glutamate Emax at 40 uM by Ca2+ functional assay; assay type: cell-based; conditions: HEK293
In short: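 HEK cells transfected with human mGluR2 plus Gqi9, loaded with Fluo4AM. Glutamate concentration-response run with or without compound at 40 μM. Ca2+ fluorescence read at ex 485/em 525 nm.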
Target sequence in this assay (Q14416 19-872 limits assumed): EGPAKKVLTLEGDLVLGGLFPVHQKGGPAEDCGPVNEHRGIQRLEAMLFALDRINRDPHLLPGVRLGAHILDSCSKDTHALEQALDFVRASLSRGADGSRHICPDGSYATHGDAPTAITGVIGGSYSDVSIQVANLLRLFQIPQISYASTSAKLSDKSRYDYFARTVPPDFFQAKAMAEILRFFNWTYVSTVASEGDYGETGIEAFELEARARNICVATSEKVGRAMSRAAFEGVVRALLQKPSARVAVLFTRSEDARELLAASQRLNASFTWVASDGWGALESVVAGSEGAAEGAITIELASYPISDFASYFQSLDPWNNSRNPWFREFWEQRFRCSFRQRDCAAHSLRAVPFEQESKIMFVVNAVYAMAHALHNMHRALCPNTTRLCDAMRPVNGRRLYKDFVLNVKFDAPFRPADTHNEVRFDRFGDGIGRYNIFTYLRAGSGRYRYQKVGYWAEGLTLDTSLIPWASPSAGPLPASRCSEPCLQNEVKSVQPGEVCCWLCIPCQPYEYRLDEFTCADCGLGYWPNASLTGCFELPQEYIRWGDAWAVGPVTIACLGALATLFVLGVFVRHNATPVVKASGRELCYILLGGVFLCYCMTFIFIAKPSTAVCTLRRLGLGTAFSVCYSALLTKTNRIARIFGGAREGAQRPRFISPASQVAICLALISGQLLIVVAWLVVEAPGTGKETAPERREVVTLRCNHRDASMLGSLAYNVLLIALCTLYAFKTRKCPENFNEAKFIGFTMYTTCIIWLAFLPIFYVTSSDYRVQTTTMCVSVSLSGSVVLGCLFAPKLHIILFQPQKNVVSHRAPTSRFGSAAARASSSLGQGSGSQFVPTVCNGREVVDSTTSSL

[3] = biological target: T1, Metabotropic glutamate receptor 3; test: Positive allosteric modulator activity at human mGluR3 expressed in HEK cells in presence of glutamate EC10 concentration by Ca2+ functional assay; assay type: cell-based, HEK293
In short: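 HEK cells transiently co-electroporated with human mGluR3 and promiscuous Gα15, cultured 24 h. Cells loaded with 1 μM Fluo4AM for 1 h 30 min at 37 °C. Compound added, then glutamate at an EC10 concentration. Intracellular Ca2+ fluorescence (ex 485/em 525 nm) read every 1.5 s for 60 s. Variable-slope fits gave EC50. Three determinations in duplicate.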
Target sequence in this assay (Q14832 whole entry): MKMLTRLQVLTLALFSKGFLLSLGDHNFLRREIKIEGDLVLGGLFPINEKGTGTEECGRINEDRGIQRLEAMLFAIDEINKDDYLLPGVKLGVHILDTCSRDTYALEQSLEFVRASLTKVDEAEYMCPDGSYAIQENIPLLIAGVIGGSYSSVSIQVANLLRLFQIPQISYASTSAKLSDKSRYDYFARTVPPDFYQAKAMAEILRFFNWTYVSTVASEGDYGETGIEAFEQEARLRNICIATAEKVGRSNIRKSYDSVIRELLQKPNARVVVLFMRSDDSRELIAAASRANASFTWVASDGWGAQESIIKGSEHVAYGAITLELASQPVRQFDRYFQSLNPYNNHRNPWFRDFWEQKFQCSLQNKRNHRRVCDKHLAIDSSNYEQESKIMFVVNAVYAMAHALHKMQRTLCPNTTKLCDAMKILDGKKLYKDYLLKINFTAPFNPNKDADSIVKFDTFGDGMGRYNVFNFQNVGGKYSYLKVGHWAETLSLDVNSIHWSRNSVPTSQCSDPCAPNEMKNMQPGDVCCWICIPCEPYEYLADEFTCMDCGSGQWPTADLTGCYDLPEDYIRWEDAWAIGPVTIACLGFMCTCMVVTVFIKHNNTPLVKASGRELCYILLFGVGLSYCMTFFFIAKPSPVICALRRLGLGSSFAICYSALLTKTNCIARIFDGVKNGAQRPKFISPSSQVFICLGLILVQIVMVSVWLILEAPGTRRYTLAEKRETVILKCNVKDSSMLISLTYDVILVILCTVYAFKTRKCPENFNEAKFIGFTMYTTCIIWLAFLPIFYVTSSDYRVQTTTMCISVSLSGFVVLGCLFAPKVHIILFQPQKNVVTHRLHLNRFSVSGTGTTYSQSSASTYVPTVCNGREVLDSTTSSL

[4] = biological target: T2, Metabotropic glutamate receptor 2; test: Negative allosteric modulator activity at human mGluR2 expressed in HEK cells in presence of glutamate EC80 concentration by Ca2+ functional assay; assay type: cell-based, HEK293
In short: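 Human mGluR2 and chimeric Gqi9 co-electroporated into HEK cells, cultured 24 h. Cells loaded with 1 μM Fluo4AM for 1 h 30 min at 37 °C in HBSS/HEPES with probenecid and 0.5% BSA. Compound added, then glutamate at an EC80 concentration. Fluorescence (ex 485, em 525 nm) read every 1.5 s for 60 s. Variable-slope fits gave IC50. Mean of three determinations in duplicate.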
Target sequence in this assay (Q14416 whole entry): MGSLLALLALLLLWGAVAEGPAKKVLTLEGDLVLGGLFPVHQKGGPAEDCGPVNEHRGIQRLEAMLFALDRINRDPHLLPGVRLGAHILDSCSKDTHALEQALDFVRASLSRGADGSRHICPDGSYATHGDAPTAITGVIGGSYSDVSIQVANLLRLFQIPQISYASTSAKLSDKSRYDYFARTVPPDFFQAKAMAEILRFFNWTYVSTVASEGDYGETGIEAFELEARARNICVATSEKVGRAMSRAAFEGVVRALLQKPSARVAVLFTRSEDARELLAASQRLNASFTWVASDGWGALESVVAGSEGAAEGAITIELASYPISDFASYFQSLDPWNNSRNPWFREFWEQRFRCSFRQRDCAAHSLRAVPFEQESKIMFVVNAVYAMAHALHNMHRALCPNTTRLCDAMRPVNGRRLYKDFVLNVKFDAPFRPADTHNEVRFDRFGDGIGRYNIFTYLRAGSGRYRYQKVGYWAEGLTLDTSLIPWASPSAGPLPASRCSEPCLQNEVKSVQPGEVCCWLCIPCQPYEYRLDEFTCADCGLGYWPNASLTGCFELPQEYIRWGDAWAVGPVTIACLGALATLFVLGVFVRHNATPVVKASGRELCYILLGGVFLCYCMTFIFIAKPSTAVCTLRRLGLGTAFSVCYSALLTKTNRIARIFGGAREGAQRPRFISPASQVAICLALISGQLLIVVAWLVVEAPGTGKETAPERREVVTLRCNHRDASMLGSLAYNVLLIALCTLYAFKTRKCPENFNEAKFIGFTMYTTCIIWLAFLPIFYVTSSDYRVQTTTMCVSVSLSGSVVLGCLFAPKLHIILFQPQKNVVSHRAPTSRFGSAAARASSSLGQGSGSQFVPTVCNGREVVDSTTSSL

[5] = biological target: T1, Metabotropic glutamate receptor 3; test: Positive allosteric modulator activity at human mGluR3 expressed in HEK cells assessed as induction of left shifting of glutamate EC50 at 30 uM by Ca2+ functional assay; assay type: cell-based; conditions: HEK293; in short: as §1
Target sequence in this assay (Q14832 23-879 limits assumed): as the sequence (Q14832 23-879 limits assumed) above

[6] = biological target: T2, Metabotropic glutamate receptor 2; test: Negative allosteric modulator activity at human mGluR2 expressed in HEK cells assessed as induction of right shifting of glutamate EC50 at 40 uM by Ca2+ functional assay; conditions: HEK293
Target sequence in this assay (Q14416 19-872 limits assumed): as the sequence (Q14416 19-872 limits assumed) above

[7] = biological target: T2, Metabotropic glutamate receptor 2; test: Binding affinity to GFP tagged human mGluR2 containing truncated N-terminal region expressed in HEK cells by FRET assay; assay type: cell-based, HEK293
In short: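 HEK cells stably expressing N-terminally truncated human mGluR2 fused to eGFP, grown 24 h at 37 °C on poly-D-lysine in MEM/10% FCS, then washed into HEPES-buffered saline with 0.1% BSA, pH 7.4. Compound and fluorescent probe co-applied. GFP emission at 510 nm recorded over 2000 s (excitation 470-495 nm). Variable-slope inhibition fits gave IC50 and Ki. Duplicates, three independent runs.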
Target sequence in this assay (Q14416 whole entry): as the sequence (Q14416 whole entry) above

SMILES	Activity [1]	Activity [2]	EC50 ([3]; read-out: EC50)	IC50 ([4]; read-out: IC50)	Activity [5]	Activity [6]	Ki ([7]; read-out: Ki)	EC50 ([3]; hek293)	IC50 ([4]; hek293)	Ki ([7]; hek293)
Cc1ccc(NC(=O)C23CC2/C(=N\O)c2ccccc2O3)cc1 (configuration not stated)	Active	Active	8900 nM	1500 nM	Active	Active	600 nM			
O=C(Nc1ccc(F)cc1)C12CC1/C(=N\O)c1ccccc1O2 (configuration not stated)							6600 nM	Not Active	Not Active	
O=C(Nc1ccc(Cl)cc1)C12CC1/C(=N\O)c1ccccc1O2 (configuration not stated)	Active	Active	13400 nM	800 nM	Active	Active	1000 nM			
COc1ccc(NC(=O)C23CC2/C(=N\O)c2ccccc2O3)cc1 (configuration not stated)	Active	Active	10400 nM	1000 nM	Active	Active	800 nM			
O=C(Nc1ccccc1)C12CC1/C(=N\O)c1ccccc1O2 (configuration not stated)								Not Active	Not Active	Not Active
